{"source": "ChEMBL document CHEMBL2203029", "about": "“Discovery and Structural Modification of 1-Phenyl-3-(1-phenylethyl)urea Derivatives as Inhibitors of Complement” (ACS Med Chem Lett, 2012)", "note": "Active and inactive are the calls of the source. The calls are words filed in the database; no cut-off is given here."}
{"test_system": "not listed separately", "assay": "Inhibition of lectin pathway in human serum assessed as inhibition of C9 deposition at 10 ug/mL incubated for 1 hr by ELISA", "format": "cell-free", "units": {"inhibition": "%"}}
{"compound": "COc1ccc(NC(=O)N[C@@H](C)c2ccccc2)cc1OCCCC(C)C", "inhibition": 90}
{"test_system": "not listed separately", "assay": "Inhibition of lectin pathway in human serum assessed as inhibition of C3 activation incubated for 1 hr by ELISA", "format": "cell-free", "outline": "(§1)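 Normal human serum was added to coated plates and incubated with a range of inhibitor concentrations. The coating set the pathway: IgM for the classical pathway, mannan for the lectin pathway, and zymosan for the alternative pathway. C3, C4 and C9 deposition were then measured on the plates.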"}
{"compound": "COc1ccc(NC(=O)N[C@@H](C)c2ccccc2)cc1OCCCC(C)C", "inhibition": "inactive"}
{"species": "Homo sapiens", "assay": "Inhibition of classical complement system in human serum assessed as inhibition of C9 deposition at 10 ug/mL incubated for 1 hr by ELISA", "format": "cell-free", "units": {"inhibition": "%"}}
{"compound": "COc1ccc(NC(=O)N[C@@H](C)c2ccccc2)cc1OCCCC(C)C", "inhibition": 90}
{"species": "Homo sapiens", "assay": "Inhibition of complement system in human fetal serum assessed as inhibition of hemolysis at 100 ug/mL incubated for 1 hr by spectrophotometric analysis"}
{"compound": "COc1cc(NC(=O)N[C@@H](C)c2ccccc2)ccc1OCc1ccccc1", "inhibition": "inactive"}
{"compound": "CCCCCCCCCCCCOc1cc(NC(=O)N[C@@H](C)c2ccccc2)ccc1OC", "inhibition": "inactive"}
{"compound": "CCOc1ccc(NC(=O)N[C@@H](C)c2ccccc2)cc1OC", "inhibition": "inactive"}
{"compound": "COc1ccc(NC(=O)N[C@H](C)c2ccccc2)cc1OC", "inhibition": "16.9%"}
{"compound": "CCCCCCCCCCOc1cc(NC(=O)N[C@@H](C)c2ccccc2)ccc1OC", "inhibition": "inactive"}
{"compound": "CCOC(=O)COc1ccc(NC(=O)N[C@@H](C)c2ccccc2)cc1OC", "inhibition": "inactive"}
{"compound": "COc1ccc(NC(=O)N[C@@H](C)c2ccccc2)cc1OCCN1CCCC1", "inhibition": "inactive"}
{"compound": "COc1ccc(NC(=O)NCc2cccc(-c3ccccc3)c2)cc1OC", "inhibition": "inactive"}
{"compound": "C[C@H](NC(=O)Nc1cccnc1)c1ccccc1", "inhibition": "inactive"}
{"compound": "C[C@H](NC(=O)Nc1ccccc1)c1ccccc1", "inhibition": "inactive"}
{"compound": "COc1ccc(N(C)C(=O)N(C)[C@@H](C)c2ccccc2)cc1OCCCC(C)C", "inhibition": "inactive"}
{"compound": "C=CCOc1ccc(NC(=O)N[C@@H](C)c2ccccc2)cc1OC", "inhibition": "inactive"}
{"compound": "COc1ccc(NC(=O)N[C@@H](C)c2ccccc2)cc1O", "inhibition": "35.3%"}
{"compound": "COc1ccc(NC(=O)N[C@@H](C)c2ccccc2)cc1OCc1ccccc1", "inhibition": "32.7%"}
{"compound": "COc1cc(NC(=O)N[C@@H](C)c2ccccc2)ccc1O", "inhibition": "14.6%"}
{"compound": "COc1ccc(NC(=O)NCc2cccc3ccccc23)cc1OC", "inhibition": "inactive"}
{"compound": "C[C@H](NC(=O)Nc1ccc(Cl)cc1)c1ccccc1", "inhibition": "inactive"}
{"compound": "COc1ccc(NC(=O)N(C)Cc2ccccc2)cc1OC", "inhibition": "43.8%"}
{"compound": "COc1cc(NC(=O)N[C@@H](C)c2ccccc2)ccc1OCCNC(=O)OC(C)(C)C", "inhibition": "inactive"}
{"compound": "COc1ccc(NC(=O)N[C@@H](C)c2ccccc2)cc1", "inhibition": "inactive"}
{"compound": "COc1cccc(NC(=O)N[C@@H](C)c2ccccc2)c1", "inhibition": "inactive"}
{"test_system": "not listed separately", "assay": "Inhibition of classical complement system in human serum assessed as inhibition of C9 deposition incubated for 1 hr by ELISA", "format": "cell-free", "outline": "as §1", "units": {"IC50": "µg/mL"}}
{"compound": "COc1ccc(NC(=O)N[C@@H](C)c2ccccc2)cc1OCCCC(C)C", "IC50": 3.68}
{"species": "Homo sapiens", "assay": "Inhibition of alternative complement system in human serum assessed as inhibition of C3 activation incubated for 1 hr by ELISA", "format": "cell-free", "outline": "as §1"}
{"compound": "COc1ccc(NC(=O)N[C@@H](C)c2ccccc2)cc1OCCCC(C)C", "inhibition": "inactive"}
{"species": "Homo sapiens", "assay": "Inhibition of complement system in human fetal serum assessed as inhibition of hemolysis at 10 ug/mL incubated for 1 hr by spectrophotometric analysis"}
{"compound": "COc1ccc(NC(=O)N[C@@H](C)c2ccc(C(F)(F)F)cc2)cc1OCCCC(C)C", "inhibition": "inactive"}
{"test_system": "not listed separately", "assay": "Inhibition of lectin pathway in human serum assessed as inhibition of C4 activation incubated for 1 hr by ELISA", "format": "cell-free", "outline": "as §1"}
{"compound": "COc1ccc(NC(=O)N[C@@H](C)c2ccccc2)cc1OCCCC(C)C", "inhibition": "inactive"}
{"test_system": "not listed separately", "assay": "Inhibition of alternative complement system in human serum assessed as inhibition of C9 deposition incubated for 1 hr by ELISA", "format": "cell-free", "outline": "as §1", "units": {"IC50": "µg/mL"}}
{"compound": "COc1ccc(NC(=O)N[C@@H](C)c2ccccc2)cc1OCCCC(C)C", "IC50": 3.59}
{"species": "Homo sapiens", "assay": "Inhibition of alternative complement system in human serum assessed as inhibition of C9 deposition at 10 ug/mL incubated for 1 hr by ELISA", "format": "cell-free", "units": {"inhibition": "%"}}
{"compound": "COc1ccc(NC(=O)N[C@@H](C)c2ccccc2)cc1OCCCC(C)C", "inhibition": 90}
{"species": "Homo sapiens", "assay": "Inhibition of classical complement system in human serum assessed as inhibition of C4 activation incubated for 1 hr by ELISA", "format": "cell-free", "outline": "as §1"}
{"compound": "COc1ccc(NC(=O)N[C@@H](C)c2ccccc2)cc1OCCCC(C)C", "inhibition": "inactive"}
{"test_system": "not listed separately", "assay": "Inhibition of lectin pathway in human serum assessed as inhibition of C9 deposition incubated for 1 hr by ELISA", "format": "cell-free", "outline": "as §1", "units": {"IC50": "µg/mL"}}
{"compound": "COc1ccc(NC(=O)N[C@@H](C)c2ccccc2)cc1OCCCC(C)C", "IC50": 4.46}
{"test_system": "not listed separately", "assay": "(§2) Inhibition of complement system in human fetal serum assessed as inhibition of hemolysis incubated for 1 hr by spectrophotometric analysis", "units": {"IC50": "nM"}}
{"compound": "COc1ccc(NC(=O)N(CCCO)[C@@H](C)c2ccccc2)cc1OCCCC(C)C", "IC50": 223}
{"compound": "CCCOc1cc(NC(=O)N[C@@H](C)c2ccccc2)ccc1OC", "IC50": 353}
{"compound": "COc1ccc(NC(=O)N[C@@H](C)c2cccc(O)c2)cc1OCCCC(C)C", "IC50": 77}
{"compound": "COc1ccc(NC(=O)N[C@@H](C)c2ccccc2)cc1OCC1CCCN(C)C1", "note": "(some centres not stated)", "IC50": 3200}
{"compound": "CCOc1cc(NC(=O)N[C@@H](C)c2ccccc2)ccc1OC", "IC50": 2860}
{"compound": "C=C(C)COc1cc(NC(=O)N[C@@H](C)c2ccccc2)ccc1OC", "IC50": 7900}
{"compound": "COc1ccc(NC(=O)N(CCCN)[C@@H](C)c2ccccc2)cc1OCCCC(C)C", "IC50": 7160}
{"compound": "CC#CCOc1cc(NC(=O)N[C@@H](C)c2ccccc2)ccc1OC", "IC50": 1590}
{"compound": "COc1ccc(NC(=O)N[C@@H](C)c2ccccc2)cc1OCCC(C)C", "IC50": 630}
{"compound": "COc1ccc(NC(=O)N[C@@H](C)c2ccc(C#N)cc2)cc1OCCCC(C)C", "IC50": 1260}
{"compound": "CCCCCCOc1cc(NC(=O)N[C@@H](C)c2ccccc2)ccc1OC", "IC50": 17}
{"compound": "COc1ccc(NC(=O)N(CCO)[C@@H](C)c2ccccc2)cc1OCCCC(C)C", "IC50": 323}
{"compound": "COc1ccc(NC(=O)N[C@@H](C)c2cccc(Br)c2)cc1OCCCC(C)C", "IC50": 1320}
{"compound": "COc1ccc(NC(=O)N[C@@H](C)c2ccccc2)cc1OCCCC(C)C", "IC50": 13}
{"compound": "COCCOc1cc(NC(=O)N[C@@H](C)c2ccccc2)ccc1OC", "IC50": 2000}
{"compound": "COc1ccc(NC(=O)N[C@@H](C)c2ccccc2)cc1OCC(C)C", "IC50": 870}
{"compound": "CCCCOc1cc(NC(=O)N[C@@H](C)c2ccccc2)ccc1OC", "IC50": 33}
{"compound": "CCOC(=O)COc1cc(NC(=O)N[C@@H](C)c2ccccc2)ccc1OC", "IC50": 6200}
{"compound": "N=C(N)c1cc2ccc(OC(=O)c3cccs3)cc2s1", "IC50": 10}
{"compound": "CCC#CCOc1cc(NC(=O)N[C@@H](C)c2ccccc2)ccc1OC", "IC50": 244}
{"compound": "COc1ccc(NC(=O)N(C)[C@@H](C)c2ccccc2)cc1OCCCC(C)C", "IC50": 19}
{"compound": "COc1ccc(NC(=O)N[C@@H](C)c2ccc(C(=O)O)cc2)cc1OCCCC(C)C", "IC50": 761}
{"compound": "COc1ccc(NC(=O)N[C@@H](C)c2ccc(O)cc2)cc1OCCCC(C)C", "IC50": 139}
{"compound": "COc1ccc(N(C)C(=O)N[C@@H](C)c2ccccc2)cc1OCCCC(C)C", "IC50": 540}
{"compound": "CCCCOc1cc(NC(=O)NC(CC)c2ccccc2)ccc1OC", "note": "(configuration not stated)", "IC50": 420}
{"compound": "COc1ccc(NC(=O)N[C@@H](C)c2ccc(F)cc2)cc1OCCCC(C)C", "IC50": 402}
{"compound": "COc1ccc(NC(=O)N[C@@H](C)c2ccc(Br)cc2)cc1OCCCC(C)C", "IC50": 3390}
{"compound": "COc1ccc(NC(=O)N(CC(O)CO)[C@@H](C)c2ccccc2)cc1OCCCC(C)C", "note": "(some centres not stated)", "IC50": 368}
{"compound": "CCCCCOc1cc(NC(=O)N[C@@H](C)c2ccccc2)cc(OC)c1", "IC50": 270}
{"compound": "COc1ccc(NC(=O)N[C@@H](C)c2ccccc2)cc1OCC1CCCCC1", "IC50": 468}
{"compound": "CCCCOc1cc(NC(=O)N2CCCC2c2ccccc2)ccc1OC", "note": "(configuration not stated)", "IC50": 105}
{"compound": "COc1ccc(NC(=O)N[C@@H](C)c2ccccc2[N+](=O)[O-])cc1OCCCC(C)C", "IC50": 368}
{"compound": "CCCCCOc1cc(NC(=O)N[C@@H](C)c2ccccc2)ccc1OC", "IC50": 19}
{"compound": "COc1ccc(NC(=O)N[C@@H](C)c2ccc(C)cc2)cc1OCCCC(C)C", "IC50": 327}
{"compound": "COc1ccc(NC(=O)N[C@@H](C)c2ccc([N+](=O)[O-])cc2)cc1OCCCC(C)C", "IC50": 1690}
{"compound": "CCCCCCCOc1cc(NC(=O)N[C@@H](C)c2ccccc2)ccc1OC", "IC50": 780}
{"compound": "COc1ccc(NC(=O)N[C@@H](C)c2ccccc2)cc1OC(C)C", "IC50": 10600}
{"compound": "CCCCCOc1cccc(NC(=O)N[C@@H](C)c2ccccc2)c1", "IC50": 3200}
{"compound": "COc1ccc(N(CCCO)C(=O)N[C@@H](C)c2ccccc2)cc1OCCCC(C)C", "IC50": 1580}
{"compound": "COC(=O)c1ccc([C@H](C)NC(=O)Nc2ccc(OC)c(OCCCC(C)C)c2)cc1", "IC50": 535}
{"compound": "COc1ccc(NC(=O)N[C@@H](C)c2ccccc2)cc1OC", "IC50": 50000}
{"compound": "C=CCOc1cc(NC(=O)N[C@@H](C)c2ccccc2)ccc1OC", "IC50": 1750}
{"compound": "C#CCOc1cc(NC(=O)N[C@@H](C)c2ccccc2)ccc1OC", "IC50": 8300}
{"compound": "COc1ccc(NC(=O)N[C@@H](C)c2ccccc2)cc1OCCN1CCCCC1", "IC50": 35500}
{"compound": "CCCCCCCCOc1cc(NC(=O)N[C@@H](C)c2ccccc2)ccc1OC", "IC50": 1290}
{"species": "Homo sapiens", "assay": "as §2"}
{"compound": "CCCCCOc1cc(OC)c(NC(=O)N[C@@H](C)c2ccccc2)c(OC)c1", "inhibition": "inactive"}
{"compound": "CCCCOc1cc(NC(=O)NCCC(C)c2ccccc2)ccc1OC", "note": "(configuration not stated)", "inhibition": "inactive"}
{"compound": "CCCCOc1cc(NC(=O)NCC(C)c2ccccc2)ccc1OC", "note": "(configuration not stated)", "inhibition": "inactive"}
{"compound": "CCCCCOc1ccccc1NC(=O)N[C@@H](C)c1ccccc1", "inhibition": "inactive"}
{"compound": "CCCCOc1cc(NC(=O)NC2CCc3ccccc32)ccc1OC", "note": "(configuration not stated)", "inhibition": "inactive"}
{"compound": "CCCCCOc1ccc(OC)cc1NC(=O)N[C@@H](C)c1ccccc1", "inhibition": "inactive"}
{"compound": "CCCCCOc1cc(OC)ccc1NC(=O)N[C@@H](C)c1ccccc1", "inhibition": "inactive"}
{"compound": "CCCCOc1cc(NC(=O)N2CCCCC2c2ccccc2)ccc1OC", "note": "(configuration not stated)", "inhibition": "inactive"}
{"species": "Homo sapiens", "assay": "Inhibition of alternative complement system in human serum assessed as inhibition of C4 activation incubated for 1 hr by ELISA", "format": "cell-free", "outline": "as §1"}
{"compound": "COc1ccc(NC(=O)N[C@@H](C)c2ccccc2)cc1OCCCC(C)C", "inhibition": "inactive"}
{"species": "Homo sapiens", "assay": "Inhibition of classical complement system in human serum assessed as inhibition of C3 activation incubated for 1 hr by ELISA", "format": "cell-free", "outline": "as §1"}
{"compound": "COc1ccc(NC(=O)N[C@@H](C)c2ccccc2)cc1OCCCC(C)C", "inhibition": "inactive"}
